Tests used:
[1] = biological target: T1, Adrenergic receptor alpha-1 (Rattus norvegicus, UniProt P15823+P23944+P43140); assay: Binding affinity towards alpha-1 adrenergic receptor in rat cortical membranes; assay type: cell membranes
T1 sequence (P15823 whole entry): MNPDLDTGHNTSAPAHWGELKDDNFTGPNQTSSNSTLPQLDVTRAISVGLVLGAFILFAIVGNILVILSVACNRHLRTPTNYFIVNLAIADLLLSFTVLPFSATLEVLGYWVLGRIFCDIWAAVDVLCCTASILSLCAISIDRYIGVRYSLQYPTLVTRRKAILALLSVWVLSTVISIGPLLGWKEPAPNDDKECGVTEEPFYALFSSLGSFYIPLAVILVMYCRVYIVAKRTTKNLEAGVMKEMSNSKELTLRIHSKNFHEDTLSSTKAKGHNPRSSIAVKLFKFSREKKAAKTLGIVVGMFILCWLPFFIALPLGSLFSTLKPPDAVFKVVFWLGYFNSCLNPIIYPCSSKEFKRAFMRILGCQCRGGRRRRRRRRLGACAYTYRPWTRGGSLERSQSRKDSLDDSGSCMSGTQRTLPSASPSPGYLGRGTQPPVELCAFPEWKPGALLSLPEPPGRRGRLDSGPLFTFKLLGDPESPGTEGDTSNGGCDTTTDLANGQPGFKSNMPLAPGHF
T1 sequence (P23944 whole entry): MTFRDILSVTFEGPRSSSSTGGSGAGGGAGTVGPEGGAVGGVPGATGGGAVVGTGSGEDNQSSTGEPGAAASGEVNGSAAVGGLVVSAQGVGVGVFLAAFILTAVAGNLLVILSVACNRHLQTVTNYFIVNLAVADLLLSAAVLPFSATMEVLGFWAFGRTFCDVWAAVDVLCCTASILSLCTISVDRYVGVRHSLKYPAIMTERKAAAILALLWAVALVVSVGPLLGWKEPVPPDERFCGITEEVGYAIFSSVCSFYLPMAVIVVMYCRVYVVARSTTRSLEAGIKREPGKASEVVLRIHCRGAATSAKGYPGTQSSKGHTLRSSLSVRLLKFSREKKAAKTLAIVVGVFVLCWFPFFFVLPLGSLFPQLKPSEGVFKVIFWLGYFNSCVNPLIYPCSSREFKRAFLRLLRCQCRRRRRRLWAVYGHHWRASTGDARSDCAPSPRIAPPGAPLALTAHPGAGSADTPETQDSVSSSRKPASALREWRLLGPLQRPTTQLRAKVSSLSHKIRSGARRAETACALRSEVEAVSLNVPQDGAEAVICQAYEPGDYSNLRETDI
T1 sequence (P43140 whole entry): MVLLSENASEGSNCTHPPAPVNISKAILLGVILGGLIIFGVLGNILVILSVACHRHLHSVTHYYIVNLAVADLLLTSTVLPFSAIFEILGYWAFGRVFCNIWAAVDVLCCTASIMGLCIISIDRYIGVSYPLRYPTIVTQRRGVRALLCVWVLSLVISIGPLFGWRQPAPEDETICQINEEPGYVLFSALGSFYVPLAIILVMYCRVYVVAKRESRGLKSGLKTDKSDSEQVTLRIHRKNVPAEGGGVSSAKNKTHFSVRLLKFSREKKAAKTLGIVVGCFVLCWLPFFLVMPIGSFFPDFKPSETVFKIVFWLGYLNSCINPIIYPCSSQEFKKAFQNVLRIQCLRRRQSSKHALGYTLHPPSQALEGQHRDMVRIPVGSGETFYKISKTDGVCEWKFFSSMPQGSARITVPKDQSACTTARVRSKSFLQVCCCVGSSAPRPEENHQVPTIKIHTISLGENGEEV

[2] = biological target: T2, 5-hydroxytryptamine receptor 1A (Homo sapiens) (UniProt P08908); assay: Maximal stimulation was expressed as percentage of the maximal 5-HT response in the [35S]GTP-gamma-S, binding assay on 5-hydroxytryptamine 1A receptor; assay type: functional
T2 sequence (whole entry): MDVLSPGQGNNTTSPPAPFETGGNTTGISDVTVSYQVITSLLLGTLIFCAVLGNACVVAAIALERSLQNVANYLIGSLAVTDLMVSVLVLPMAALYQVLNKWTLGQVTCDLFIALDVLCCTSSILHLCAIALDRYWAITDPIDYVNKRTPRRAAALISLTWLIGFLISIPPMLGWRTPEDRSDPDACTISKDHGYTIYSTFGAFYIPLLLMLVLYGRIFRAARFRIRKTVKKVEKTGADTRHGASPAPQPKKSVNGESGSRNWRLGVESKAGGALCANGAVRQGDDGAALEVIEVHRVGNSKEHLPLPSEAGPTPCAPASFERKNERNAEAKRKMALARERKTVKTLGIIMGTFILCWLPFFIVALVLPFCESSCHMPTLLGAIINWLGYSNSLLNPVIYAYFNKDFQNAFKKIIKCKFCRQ
How it was run: (§1)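 Membranes of HeLa cells expressing human 5-HT1A, in 20 mM HEPES, 3 mM MgCl2, 120 mM NaCl pH 7.4. Preincubated 20 min at 30 °C with 30 µM GDP and drug (0.1 nM–100 µM) or 5-HT as reference curve. [35S]GTPγS (200–250 pM) then added for 30 min at 30 °C. Nonspecific binding with 10 µM GTPγS. Curves fitted by ALLFIT to give Emax and pD2 (−log EC50).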

[3] = biological target: T2, 5-hydroxytryptamine receptor 1A (Homo sapiens); assay: Potency (pD2) for the stimulation of [35S]GTP-gamma-S, binding on 5-hydroxytryptamine 1A receptor; assay type: functional; how it was run: as §1
[4] = Selectivity expressed as a ratio of affinity against Alpha 1d-Adrenoceptor to that of 5-HT1A receptor
[5] = Selectivity expressed as a ratio of affinity against Alpha 1A-Adrenoceptor to that of 5-HT1A receptor
[6] = biological target: T3, 5-hydroxytryptamine receptor 1A (Homo sapiens, UniProt P08908); assay: Binding affinity on human cloned 5-hydroxytryptamine 1A receptor transfected in human cell lines (He La); assay type: cell-based, Cell line
T3 sequence (P08908 whole entry): T2 sequence (whole entry)
How it was run: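 HeLa cells stably expressing human 5-HT1A (genomic clone G-21), grown in DMEM with 10% FCS. […] Nonspecific binding with 10 µM 5-HT. Filtration through PEI-pretreated filters.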

[7] = Selectivity expressed as a ratio of affinity against Alpha 1b-Adrenoceptor to that of 5-HT1A receptor

| Structure (SMILES) | Ki [1] | Emax [2] | pD2 [3] | Selectivity [4] | Selectivity [5] | Ki [6] | Selectivity [7] |
| --- | --- | --- | --- | --- | --- | --- | --- |
| COc1cccc2c1CCCC2CCCN1CCN(c2ccccn2)CC1 (stereo not drawn) | 55 nM | 98.2% | 10.2 | 74 | 4 | 0.08 nM | 98 |
| COc1cccc2c(CCCNCCOc3ccccn3)cccc12 | 1300 nM | 48% | 8.2 | 97 | 17 | – | 314 |
| COc1cccc2c(CCCN3CCN(c4ccccn4)CC3)cccc12 | 833 nM | 86.3% | 7.87 | 4 | 0.5 | – | 1 |
| COc1cccc2c1CCCC2CCCNCCOc1ccccn1 (stereo not drawn) | 83 nM | 86.8% | 10.2 | 55 | 2 | – | 115 |
| COc1cccc(C2CCC(N3CCN(c4ccccc4OC)CC3)CC2)c1 (stereo in doubt; trans) | 312 nM | – | – | – | – | – | – |

Now from value to molecule:

| Ki [1] | Emax [2] | pD2 [3] | Selectivity [4] | Selectivity [5] | Ki [6] | Selectivity [7] | Structure (SMILES) |
| --- | --- | --- | --- | --- | --- | --- | --- |
| > 850 nM | – | – | – | – | – | – | COc1cccc(C2CCC(NCCOc3ccccn3)CC2)c1 (stereo in doubt) |
| 767 nM | – | – | – | – | – | – | COc1cccc(C2CCC(N3CCN(c4ccccn4)CC3)CC2)c1 (trans isomer) |

Reference: ChEMBL document CHEMBL1134307, “trans-4-[4-(Methoxyphenyl)cyclohexyl]-1-arylpiperazines: a new class of potent and selective 5-HT(1A) receptor ligands as conformationally constrained analogues of 4-[3-(5-methoxy-1,2,3,4-tetrahydronaphthalen-1-yl)propyl]-1-arylpiperazines” (J Med Chem, 2001)
